In ChEMBL document CHEMBL4049439, “Synthesis and Characterization of Tetrahydropyran-Based Bacterial Topoisomerase Inhibitors with Antibacterial Activity against Gram-Negative Bacteria” (J Med Chem, 2017):
Converted amounts (≈) assume the structure as drawn. The source made the active and inactive calls. The calls are words filed in the database; no cut-off is given here.

Assays:
[1] = system: Escherichia coli; test: Antibacterial activity against wild-type Escherichia coli MG1655 by CLSI broth microdilution method; assay type: functional; settings: K-12 substr. MG1655
How it was run: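 MIC (μg/mL) determined on wild-type E. coli MG1655, the parent of isogenic strains with truncated LPS or deleted TolC or AcrAB efflux.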

[2] = Solubility of the compound at pH 1 to 9; assay type: physicochemical; settings: buffer
[3] = Terminal half-life in NMRI mouse at 10 mg/kg, iv by LC-MS/MS analysis; assay type: ADME, organism-based; settings: in vivo, read-out: beta t1/2 (converted)
How it was run: (§1)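 Mice dosed iv at 10 mg/kg or sc at 120 mg/kg. AUC normalized to dose (μg·h/(mL·dose)). Unbound AUC derived using fraction unbound. Clearance, Vdss and terminal half-life also derived.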

[4] = system: Escherichia coli; test: Ratio of MIC for wild-type Escherichia coli MG1655 to MIC for Escherichia coli MG1655 harboring AcrAB deletion mutant; assay type: functional, K-12 substr. MG1655
How it was run: (§2)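 Fold change in MIC for each MG1655 derivative (ΔacrAB, ΔrfaC, ΔtolC) relative to the MIC measured on wild-type E. coli MG1655, with both MICs in μg/mL.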

[5] = system: Escherichia coli; test: Antibacterial activity against wild-type Escherichia coli ATCC 25922 by CLSI broth microdilution method; assay type: functional
[6] = system: Mus musculus; test: Dose normalized unbound AUC in NMRI mouse at 10 mg/kg, iv by LC-MS/MS analysis; assay type: ADME, organism-based; settings: in vivo; how it was run: as §1
[7] = Ratio of AUC in NMRI mouse to MIC for methicillin-sensitive Staphylococcus aureus A-1178 infected in cyclophosphamide-induced neutropenic NMRI mouse model at 40 mg/kg/day
[8] = system: Escherichia coli; test: Ratio of MIC for wild-type Escherichia coli MG1655 to MIC for Escherichia coli MG1655 harboring tolC deletion mutant; assay type: functional, K-12 substr. MG1655; how it was run: as §2
[9] = Volume of distribution at steady state in NMRI mouse at 10 mg/kg, iv by LC-MS/MS analysis; assay type: ADME, organism-based; settings: in vivo, read-out: Vdss
How it was run: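 Mice received a single dose of 10 mg/kg intravenously, or 120 mg/kg subcutaneously for one compound. Clearance, Vdss, half-life, unbound fraction and dose-normalized AUC were derived from plasma exposure.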

[10] = system: Escherichia coli; test: Antibacterial activity against Escherichia coli MG1655 harboring tolC deletion mutant by CLSI broth microdilution method; assay type: functional; settings: K-12 substr. MG1655
How it was run: (§3)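 MIC (μg/mL) measured against engineered derivatives of E. coli MG1655. ΔrfaC has truncated LPS (raised permeability). ΔtolC lacks the outer-membrane TolC efflux component. ΔacrAB lacks the AcrAB efflux system of the cytoplasmic membrane.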

[11] = Fraction unbound in NMRI mouse at 10 mg/kg, iv by rapid equilibrium dialysis; assay type: ADME, organism-based; settings: plasma; how it was run: as §1
[12] = system: Escherichia coli; test: Ratio of MIC for wild-type Escherichia coli MG1655 to MIC for Escherichia coli MG1655 harboring rfac deletion mutant; assay type: functional, K-12 substr. MG1655; how it was run: as §2
[13] = system: Escherichia coli; test: Antibacterial activity against Escherichia coli MG1655 harboring rfac deletion mutant by CLSI broth microdilution method; assay type: functional; settings: K-12 substr. MG1655; how it was run: as §3
[14] = system: Cavia porcellus; test: Cardiotoxicity in Dunkin-Hartley guinea pig assessed as free plasma concentration causing effect on QRS interval administered as iv at 3 mg/kg for first 20 mins of infusion followed by 10 mg/kg for second 20 mins of infusion followed by 30 mg/kg for third 20 mins of infusion by LC-MS/MS analysis; assay type: toxicity, organism-based; settings: in vivo
How it was run: (§4)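 Anesthetized guinea pigs received 3, 10 and 30 mg/kg iv over three consecutive 20 min periods. MAP, HR and ECG intervals (PR, QRS, RR, QT) recorded continuously. Blood drawn at the end of each period for drug levels. Value is the lowest plasma concentration differing from vehicle-treated animals. Free level uses unbound fraction from rapid equilibrium dialysis of guinea pig plasma.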

[15] = system: Serratia marcescens; test: Antibacterial activity against Serratia marcescens by CLSI broth microdilution method; assay type: functional
[16] = system: Cavia porcellus; test: Cardiotoxicity in Dunkin-Hartley guinea pig assessed as free plasma concentration causing effect on PR interval administered as iv at 3 mg/kg for first 20 mins of infusion followed by 10 mg/kg for second 20 mins of infusion followed by 30 mg/kg for third 20 mins of infusion by LC-MS/MS analysis; assay type: toxicity, organism-based; settings: in vivo; how it was run: as §4
[17] = system: Staphylococcus aureus; test: Antibacterial activity against methicillin-sensitive Staphylococcus aureus A-1178 infected in cyclophosphamide-induced neutropenic NMRI mouse model assessed as log reduction in colony forming units in thighs at 40 mg/kg, sc treated 2 hrs post infection measured 22 hrs post dose; assay type: functional
How it was run: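 Neutropenic mouse thigh model infected with a methicillin-sensitive S. aureus strain, subcutaneous dosing. Thigh CFU measured 24 h post-infection (22 h post-treatment). Net log reduction given against CFU at treatment start.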

[18] = system: Escherichia coli; test: Antibacterial activity against Escherichia coli MG1655 harboring AcrAB deletion mutant by CLSI broth microdilution method; assay type: functional; settings: K-12 substr. MG1655; how it was run: as §3
[19] = system: Streptococcus agalactiae; test: Antibacterial activity against Streptococcus agalactiae by CLSI broth microdilution method; assay type: functional
[20] = system: Escherichia coli; test: Antibacterial activity against Escherichia coli ATCC 25922 infected in cyclophosphamide-induced neutropenic NMRI mouse model assessed as log reduction in colony forming units in thighs at 360 mg/kg, sc treated 2 hrs post infection measured 5.5 hrs post dose; assay type: functional
How it was run: (§5)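 Neutropenic murine thigh infection with an E. coli strain, compound given subcutaneously. Thigh CFU counted 7.5 h post-infection (5.5 h post-treatment). Net change expressed relative to CFU at treatment start.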

[21] = Clearance in dog at 1 mg/kg, iv by LC-MS/MS analysis; assay type: ADME, organism-based, Canis lupus familiaris; settings: in vivo
How it was run: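 Dogs given 1 mg/kg iv. Clearance (mL/min/kg) and half-life (h) derived from plasma profiles.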

[22] = system: Mus musculus; test: Dose normalized AUC in NMRI mouse at 120 mg/kg, sc by LC-MS/MS analysis; assay type: ADME, organism-based; settings: in vivo; how it was run: as §1
[23] = Apparent clearance in NMRI mouse at 120 mg/kg, sc by LC-MS/MS analysis; assay type: ADME, organism-based; settings: in vivo; how it was run: as §1
[24] = Fraction unbound in NMRI mouse plasma at 120 mg/kg, sc by rapid equilibrium dialysis; assay type: ADME, organism-based; how it was run: as §1
[25] = Terminal half-life in NMRI mouse at 120 mg/kg, sc by LC-MS/MS analysis; assay type: ADME, organism-based; settings: in vivo, read-out: beta t1/2 (converted); how it was run: as §1
[26] = system: Escherichia coli; test: Antibacterial activity against Escherichia coli ATCC 25922 infected in cyclophosphamide-induced neutropenic NMRI mouse model assessed as reduction in colony forming units in thighs at 120 mg/kg, sc treated 2 hrs post infection measured 5.5 hrs post dose; assay type: functional, organism-based; how it was run: as §5
[27] = system: Escherichia coli; test: Antibacterial activity against Escherichia coli ATCC 25922 by CLSI broth microdilution method; assay type: functional
[28] = system: Mus musculus; test: Dose normalized unbound AUC in NMRI mouse at 120 mg/kg, sc by LC-MS/MS analysis; assay type: ADME, organism-based; settings: in vivo; how it was run: as §1

COc1ccc2ncc(F)c(C[C@H](N)[C@@H]3CC[C@@H](NCc4ccc5c(n4)NC(=O)CO5)CO3)c2n1
MIC [1]: 0.063 µg/mL (≈ 0.131 µM)
solubility [2]: > 100 µg/mL
half-life [3]: 5.6 h
Ratio [4]: 8
MIC [5]: 0.125 µg/mL (≈ 0.259 µM)
fAUC/dose [6]: 35.4 µg·h/mL
RatioAUC/MIC [7]: 23.5
Ratio [8]: 8
Vd [9]: 12.3 L/kg
MIC [10]: 0.008 µg/mL (≈ 0.0166 µM)
fraction unbound [11]: 0.15
Ratio [12]: 2
MIC [13]: 0.031 µg/mL (≈ 0.0642 µM)
Cp(f) [14]: 1800 nM
MIC [15]: 1 to 8 µg/mL (≈ 2.07 to 16.6 µM)
Cp(f) [16]: 1800 nM
Activity [17]: >2.5 log10CFU
MIC [18]: 0.008 µg/mL (≈ 0.0166 µM)
MIC [19]: 2 µg/mL (≈ 4.14 µM)

COc1ccc2ccc(=O)n(C[C@H](N)[C@@H]3CC[C@@H](NCc4ccc5c(n4)NC(=O)CO5)CO3)c2n1
Activity [20]: 2 log10CFU
MIC [5]: 0.25 µg/mL (≈ 0.52 µM)
clearance [21]: 45 mL/min/kg
AUC/dose [22]: 186 µg·h/mL
CL/F [23]: 86 mL/min/kg
Cp(f) [14]: 2700 nM
fraction unbound [24]: 0.369
half-life [25]: 5.2 h
Activity [26]: inactive
MIC [15]: 8 to 16 µg/mL (≈ 16.6 to 33.3 µM)
Cp(f) [16]: 2700 nM
MIC [19]: 4 µg/mL (≈ 8.32 µM)
MIC [27]: 0.25 µg/mL (≈ 0.52 µM)
fAUC/dose [28]: 68.6 µg·h/mL
